# Activity calls are given as the source filed them. No cut-off for these calls is given here.
# Assays:
# Human alphaherpesvirus 1 [1] = assay: Antiviral activity against HSV1 infected in african green monkey Vero cells by SRB assay; assay type: functional, organism-based; conditions: Human alphaherpesvirus 1, Vero
# Summary of the method: (§1)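 Screening: Vero monolayers, infected or uninfected, were treated with a range of compound concentrations. Antiviral activity was read by sulforhodamine B (SRB) staining, and EC50 was taken as the concentration giving 50% efficacy.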
# Enterovirus C [2] = assay: Antiviral activity against Poliovirus infected in african green monkey Vero cells by SRB assay; assay type: functional, organism-based; summary of the method: as §1
# [3] = Selectivity index, ratio of CC50 for african green monkey Vero cells to EC50 in Poliovirus; assay type: toxicity, cell-based; conditions: read-out: Ratio CC50/EC50
# Summary of the method: (§2)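 SI was derived from the SRB-based CC50 in Vero cells and the SRB-based EC50 against each virus.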
# [4] = Cytotoxicity against african green monkey Vero cells after 72 hrs by SRB assay; assay type: cell-based; conditions: chlorocebus sabaeus
# Summary of the method: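 Uninfected Vero cells were exposed to compound for 72 h and viability was measured by SRB assay. CC50 is the concentration giving 50% cytotoxicity.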
# [5] = Selectivity index, ratio of CC50 for african green monkey Vero cells to EC50 in HSV1; summary of the method: as §2
# Human alphaherpesvirus 1 [6] = assay: Antiviral activity against 1 hr compound pretreated HSV1 infected in african green monkey Vero cells assessed as inhibition of viral replication measured after 48 to 72 hrs; assay type: functional, organism-based
# Summary of the method: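 HSV-1 was mixed with compound for 1 h before being added to Vero cells. The mixture infected the cells for 1 h at 37 °C in 5% CO2. The monolayer was washed with PBS and overlaid with DMEM containing carboxymethylcellulose. After 48 or 72 h at 37 °C, cells were fixed with 10% formaldehyde and stained with 0.5% crystal violet, and plaques were counted.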
# Enterovirus C [7] = assay: Antiviral activity against Poliovirus infected in african green monkey Vero cells assessed as reduction of plaque formation at 6.6 uM treated 1 hr after viral infection measured after 48 to 72 hrs by virus yield inhibition assay; assay type: functional; design: scale not given: the % may be the effect or the level left
# Summary of the method: (§3)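 PBS-washed Vero monolayers were infected for 1 h. Unadsorbed virus was removed, cells were washed, and compound was then added at various concentrations in DMEM with 0.5% carboxymethylcellulose. After 48 or 72 h at 37 °C, cells were fixed with 10% formaldehyde, stained with 0.5% crystal violet and plaques counted.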
# Enterovirus C [8] = assay: Antiviral activity against Poliovirus infected in african green monkey Vero cells assessed as reduction of plaque formation at 1.65 uM treated during viral infection measured after 48 to 72 hrs by virus yield inhibition assay; assay type: functional; design: scale not given: the % may be the effect or the level left
# Summary of the method: (§4)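 Compound was diluted from DMSO into serum-free DMEM and added together with virus to PBS-washed Vero monolayers for 1 h at 37 °C in 5% CO2. Unadsorbed virus was removed, and cells were washed with PBS and overlaid with DMEM plus 0.5% carboxymethylcellulose. After 48 or 72 h, cells were fixed with 10% formaldehyde, stained with 0.5% crystal violet and plaques counted.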
# Enterovirus C [9] = assay: Antiviral activity against Poliovirus infected in african green monkey Vero cells assessed as reduction of plaque formation at 1.65 uM treated 1 hr after viral infection measured after 48 to 72 hrs by virus yield inhibition assay; assay type: functional; design: scale not given: the % may be the effect or the level left; summary of the method: as §3
# Enterovirus C [10] = assay: Antiviral activity against 1 hr compound pretreated Poliovirus infected in african green monkey Vero cells assessed as reduction of plaque formation at 0.825 uM after 48 to 72 hrs by virus yield inhibition assay; assay type: functional; design: scale not given: the % may be the effect or the level left
# Enterovirus C [11] = assay: Antiviral activity against Poliovirus infected in 1 hr compound pretreated african green monkey Vero cells assessed as reduction of plaque formation at 1.65 uM measured after 48 to 72 hrs by virus yield inhibition assay; assay type: functional; design: scale not given: the % may be the effect or the level left
# Summary of the method: (§5)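 Compound was dissolved in DMSO, diluted in serum-free DMEM and added to PBS-washed Vero monolayers for 1 h at 37 °C in 5% CO2. Unbound compound was removed and cells were washed and then infected for 1 h. Unadsorbed virus was removed, and cells were washed and overlaid with DMEM plus 0.5% carboxymethylcellulose. After 48 or 72 h, cells were fixed with formaldehyde, stained with crystal violet and plaques counted.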
# Enterovirus C [12] = assay: Antiviral activity against Poliovirus infected in african green monkey Vero cells assessed as reduction of plaque formation at 0.825 uM treated 1 hr after viral infection measured after 48 to 72 hrs by virus yield inhibition assay; assay type: functional; design: scale not given: the % may be the effect or the level left; summary of the method: as §3
# Enterovirus C [13] = assay: Antiviral activity against Poliovirus infected in african green monkey Vero cells assessed as reduction of plaque formation at 6.6 uM treated during viral infection measured after 48 to 72 hrs by virus yield inhibition assay; assay type: functional; design: scale not given: the % may be the effect or the level left; summary of the method: as §4
# Enterovirus C [14] = assay: Antiviral activity against 1 hr compound pretreated Poliovirus infected in african green monkey Vero cells assessed as reduction of plaque formation at 6.6 uM after 48 to 72 hrs by virus yield inhibition assay; assay type: functional; design: scale not given: the % may be the effect or the level left
# Enterovirus C [15] = assay: Antiviral activity against Poliovirus infected in 1 hr compound pretreated african green monkey Vero cells assessed as reduction of plaque formation at 3.3 uM measured after 48 to 72 hrs by virus yield inhibition assay; assay type: functional; design: scale not given: the % may be the effect or the level left; summary of the method: as §5
# Enterovirus C [16] = assay: Antiviral activity against Poliovirus infected in 1 hr compound pretreated african green monkey Vero cells assessed as reduction of plaque formation at 6.6 uM measured after 48 to 72 hrs by virus yield inhibition assay; assay type: functional; design: scale not given: the % may be the effect or the level left; summary of the method: as §5
# Enterovirus C [17] = assay: Antiviral activity against Poliovirus infected in african green monkey Vero cells assessed as reduction of plaque formation at 3.3 uM treated 1 hr after viral infection measured after 48 to 72 hrs by virus yield inhibition assay; assay type: functional; design: scale not given: the % may be the effect or the level left; summary of the method: as §3
# Enterovirus C [18] = assay: Antiviral activity against 1 hr compound pretreated Poliovirus infected in african green monkey Vero cells assessed as reduction of plaque formation at 1.65 uM after 48 to 72 hrs by virus yield inhibition assay; assay type: functional; design: scale not given: the % may be the effect or the level left
# Enterovirus C [19] = assay: Antiviral activity against 1 hr compound pretreated Poliovirus infected in african green monkey Vero cells assessed as reduction of plaque formation at 3.3 uM after 48 to 72 hrs by virus yield inhibition assay; assay type: functional; design: scale not given: the % may be the effect or the level left
# Enterovirus C [20] = assay: Antiviral activity against Poliovirus infected in african green monkey Vero cells assessed as reduction of plaque formation at 0.825 uM treated during viral infection measured after 48 to 72 hrs by virus yield inhibition assay; assay type: functional; design: scale not given: the % may be the effect or the level left; summary of the method: as §4
# Enterovirus C [21] = assay: Antiviral activity against Poliovirus infected in 1 hr compound pretreated african green monkey Vero cells assessed as reduction of plaque formation at 0.825 uM measured after 48 to 72 hrs by virus yield inhibition assay; assay type: functional; design: scale not given: the % may be the effect or the level left; summary of the method: as §5
# Enterovirus C [22] = assay: Antiviral activity against Poliovirus infected in african green monkey Vero cells assessed as reduction of plaque formation at 3.3 uM treated during viral infection measured after 48 to 72 hrs by virus yield inhibition assay; assay type: functional; design: scale not given: the % may be the effect or the level left; summary of the method: as §4
SMILES,EC50 (Human alphaherpesvirus 1 [1]) [µM],EC50 (Enterovirus C [2]) [µM],CC50 at 72 h [4] [µM],Ratio CC50/EC50 [5],also measured
COc1ccc(-c2nc(C(=O)N/N=C/c3ccc([N+](=O)[O-])cc3)cc3c2[nH]c2ccccc23)cc1,> 100,> 100,,,
COc1ccc(-c2nc(C(=O)N/N=C/c3ccccc3)cc3c2[nH]c2ccccc23)cc1,> 100,> 100,,,
CN(C)c1ccc(/C=N/NC(=O)c2cc3c([nH]c4ccccc43)c(-c3ccc([N+](=O)[O-])cc3)n2)cc1,> 100,> 100,,,
COc1ccc(/C=N/NC(=O)c2cc3c([nH]c4ccccc43)c(-c3ccccc3)n2)cc1,0.47,0.87,1150,2446.8,selectivity ratio [3]: 1320; Activity (Human alphaherpesvirus 1 [6]): inactive
O=C(N/N=C/c1ccc([N+](=O)[O-])cc1)c1cc2c([nH]c3ccccc32)c(-c2ccc(O)cc2)n1,86.5,> 100,200,2.3,
COc1ccc(/C=N/NC(=O)c2cc3c([nH]c4ccccc43)c(-c3ccc(OC)cc3)n2)cc1,> 100,> 100,,,
COc1ccc(/C=N/NC(=O)c2cc3c([nH]c4ccccc43)c(-c3cccc([N+](=O)[O-])c3)n2)cc1,> 100,> 100,,,
COc1ccc(/C=N/NC(=O)c2cc3c([nH]c4ccccc43)c(-c3ccc(O)cc3)n2)cc1,22.9,> 100,803,35,
O=C(N/N=C/c1ccc([N+](=O)[O-])cc1)c1cc2c([nH]c3ccccc32)c(-c2ccccc2)n1,> 100,> 100,,,
COc1ccc(/C=N/NC(=O)c2cc3c([nH]c4ccccc43)c(-c3ccc([N+](=O)[O-])cc3)n2)cc1,> 100,> 100,,,
COc1ccc(-c2nc(C(=O)N/N=C/c3ccc(N(C)C)cc3)cc3c2[nH]c2ccccc23)cc1,> 100,> 100,,,
O=C(N/N=C/c1ccccc1)c1cc2c([nH]c3ccccc32)c(-c2ccc(O)cc2)n1,> 100,1.03,1240,,selectivity ratio [3]: 1200
CN(C)c1ccc(/C=N/NC(=O)c2cc3c([nH]c4ccccc43)c(-c3ccccc3)n2)cc1,1.85,0.87,1160,629.5,selectivity ratio [3]: 1340
CN(C)c1ccc(/C=N/NC(=O)c2cc3c([nH]c4ccccc43)c(-c3cccc([N+](=O)[O-])c3)n2)cc1,73.2,> 100,1050,14.3,
O=C(N/N=C/c1ccccc1)c1cc2c([nH]c3ccccc32)c(-c2ccccc2)n1,> 100,1.95,777,,selectivity ratio [3]: 398
O=C(N/N=C/c1ccccc1Cl)c1cc2c([nH]c3ccccc32)c(-c2ccccc2)n1,> 100,> 100,,,
O=C(N/N=C/c1ccccc1Cl)c1cc2c([nH]c3ccccc32)c(-c2ccc(O)cc2)n1,41.2,> 100,29.8,0.7,
CN(C)c1ccc(/C=N/NC(=O)c2cc3c([nH]c4ccccc43)c(-c3ccc(O)cc3)n2)cc1,> 100,2.67,900,,selectivity ratio [3]: 337; Activity (Enterovirus C [7]): 88.3%; Activity (Enterovirus C [8]): 0%; Activity (Enterovirus C [9]): 32%; Activity (Enterovirus C [10]): 0%; Activity (Enterovirus C [11]): 0%; Activity (Enterovirus C [12]): 0%; Activity (Enterovirus C [13]): 0%; Activity (Enterovirus C [14]): 0%; Activity (Enterovirus C [15]): 0%; Activity (Enterovirus C [16]): 0%; Activity (Enterovirus C [17]): 66.3%; Activity (Enterovirus C [18]): 0%; Activity (Enterovirus C [19]): 0%; Activity (Enterovirus C [20]): 0%; Activity (Enterovirus C [21]): 0%; Activity (Enterovirus C [22]): 0%
O=C(N/N=C/c1ccccc1)c1cc2c([nH]c3ccccc32)c(-c2ccc([N+](=O)[O-])cc2)n1,> 100,> 100,,,

# Reference: ChEMBL document CHEMBL1155348, “Synthesis and antiviral activity of beta-carboline derivatives bearing a substituted carbohydrazide at C-3 against poliovirus and herpes simplex virus (HSV-1)” (Eur J Med Chem, 2009)
